PAFAH2 inh: PAFAH2 enzyme inhibitors, primary screen, biochemical, fluorescence polarization, human; Platelet-activating factor acetylhydrolase 2, cytoplasmic (Homo sapiens), Q99487; recombinant PAFAH2, FP-rhodamine activity probe; inhibition, % at 3.39 µM; hit rate 0.99% among 340,000; AID 492956, 2010;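 active = inhibition above the mean over all tested compounds plus 3 SD, cut at about 30% in these data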;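 note: inhibitors block probe labeling of enzyme so polarization drops; 0% = enzyme with DMSO and 100% = wells lacking PAFAH2 protein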
PAFAH1B3 FP inh: PAFAH1B3 enzyme inhibitors, primary screen, biochemical, fluorescence polarization, human; Platelet-activating factor acetylhydrolase IB subunit alpha1 (Homo sapiens), Q15102; hit rate 0.28% among 340,000; inhibition, % at 3.39 µM; recombinant PAFAH1B3, FP-rhodamine probe;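 active = inhibition above the screen-wide average of all tested compounds plus 3 SD, cut at about 25% in these data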;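 note: 0% = enzyme with DMSO only and 100% = wells lacking PAFAH1B3 protein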
PAFAH1B2 inh: PAFAH1B2 enzyme inhibitors, primary screen, biochemical, fluorescence polarization, human. inhibition, % at 3.39 µM. hit rate 1.2% among 340,000. recombinant PAFAH1B2, FP-rhodamine activity probe. AID 492953, 2010;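 active = inhibition above the mean of all tested compounds plus 3 SD, cut at about 24% in these data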;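 note: 0% = enzyme with DMSO and 100% = wells lacking PAFAH1B2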
pPAFAH FP inh: pPAFAH enzyme inhibitors, primary screen, biochemical, fluorescence polarization, human | Platelet-activating factor acetylhydrolase (Homo sapiens), Q13093 | recombinant pPAFAH, FP-rhodamine probe fluorescence polarization | inhibition, % at 3.39 µM | hit rate 1.5% among 330,000 | AID 463082, 2010;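 active = inhibition above the mean inhibition across the screen plus 3 SD, cut at about 25% in these data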;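 note: inhibitors block binding of the rhodamine activity-based probe so polarization drops; 0% = enzyme with DMSO and 100% = wells lacking pPAFAH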
Apaf-1 inh: inhibitors of human Apaf-1 apoptosome, primary screen, biochemical, DEVD-Rh110 fluorescence, uHTS; Apoptotic protease-activating factor 1 (Homo sapiens), O14727; reconstituted apoptosome caspase-3 activity; inhibition, % at 20 µM; hit rate 0.71% among 330,000; active = inhibition of at least 40% at 20 µM;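 note: plate controls were DMSO wells for no effect and DEVD-CHO caspase inhibitor wells for full effect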
Target sequence (O14727 whole entry, looked up): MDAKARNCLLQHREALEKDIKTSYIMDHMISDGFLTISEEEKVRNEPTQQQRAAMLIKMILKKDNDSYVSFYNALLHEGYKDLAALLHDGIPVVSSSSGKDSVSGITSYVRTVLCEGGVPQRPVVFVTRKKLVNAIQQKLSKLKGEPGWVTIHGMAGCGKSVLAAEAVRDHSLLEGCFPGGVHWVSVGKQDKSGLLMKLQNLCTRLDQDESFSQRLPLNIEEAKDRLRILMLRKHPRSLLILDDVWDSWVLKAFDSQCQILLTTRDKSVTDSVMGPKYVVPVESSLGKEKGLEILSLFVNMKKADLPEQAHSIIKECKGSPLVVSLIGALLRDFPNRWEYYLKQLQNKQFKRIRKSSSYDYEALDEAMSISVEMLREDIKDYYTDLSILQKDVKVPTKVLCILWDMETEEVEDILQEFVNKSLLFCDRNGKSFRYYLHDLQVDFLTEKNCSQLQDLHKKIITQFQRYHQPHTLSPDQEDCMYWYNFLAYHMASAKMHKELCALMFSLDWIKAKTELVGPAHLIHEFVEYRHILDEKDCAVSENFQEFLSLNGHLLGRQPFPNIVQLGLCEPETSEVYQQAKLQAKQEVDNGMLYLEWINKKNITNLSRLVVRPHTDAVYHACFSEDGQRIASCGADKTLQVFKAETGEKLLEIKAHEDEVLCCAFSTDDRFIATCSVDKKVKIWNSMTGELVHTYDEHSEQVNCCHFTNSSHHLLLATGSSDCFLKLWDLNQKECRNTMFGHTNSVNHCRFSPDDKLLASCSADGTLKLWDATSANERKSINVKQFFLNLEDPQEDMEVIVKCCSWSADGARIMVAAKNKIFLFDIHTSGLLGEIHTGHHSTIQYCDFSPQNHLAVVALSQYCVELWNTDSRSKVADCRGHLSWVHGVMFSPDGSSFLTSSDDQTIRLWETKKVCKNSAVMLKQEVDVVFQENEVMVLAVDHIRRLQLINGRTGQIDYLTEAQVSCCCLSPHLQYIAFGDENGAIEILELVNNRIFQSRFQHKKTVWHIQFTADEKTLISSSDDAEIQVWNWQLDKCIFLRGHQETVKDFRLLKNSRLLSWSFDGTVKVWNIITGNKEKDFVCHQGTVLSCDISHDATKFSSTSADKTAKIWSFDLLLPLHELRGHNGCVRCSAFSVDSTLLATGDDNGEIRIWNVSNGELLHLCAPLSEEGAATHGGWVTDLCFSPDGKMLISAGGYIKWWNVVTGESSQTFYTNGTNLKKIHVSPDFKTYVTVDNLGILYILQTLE
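Material: biochemical Apaf-1 apoptosome reconstitution. Medium: Hepes buffer, pH 7.5. Also added: cytochrome c activation, bis-DEVD rhodamine 110 substrate. Timing: 30 min compound preincubation, 50 min activation, room temperature. Measured by: rhodamine 110 fluorescence at Ex 480/Em 540 nm.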
PAFAH2 confirm: PAFAH2 enzyme inhibitors, confirmation, biochemical, fluorescence polarization, human; AID 493030, 2011; hit rate 65% among 2,300; inhibition, % at 3.39 µM; shares compounds with PAFAH2 inh; recombinant PAFAH2, FP-rhodamine activity probe;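 active = mean inhibition over three repeats above a set limit taken from the earlier primary screen, cut at about 30% in these data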;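 note: inhibitor blocks binding of rhodamine activity probe so polarization falls; 0% = enzyme with DMSO and 100% = wells lacking PAFAH2 protein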
* marks the source's active call; other numbers are inactive results; x = not tested or not shown. A selection: hits, their analogues and other compounds. The true share with any hit is near 3.1%.

SMILES	PAFAH2 inh	PAFAH1B3 FP inh	PAFAH1B2 inh	pPAFAH FP inh	Apaf-1 inh	PAFAH2 confirm
C[C@@H](C(=O)OCC(=O)c1ccccc1)N1C(=O)C2CCCCC2C1=O (stereo partly drawn)	19.8	17.1	2.6	15.8	-10.5	x
Cc1ccc(OCC(=O)N/N=C\c2cccn2C)c([N+](=O)[O-])c1	6.6	-1.0	-2.4	4.8	7.0	x
Cc1csc(=Nc2cccnc2)n1Cc1ccco1	-4.6	16.1	0.4	-8.9	10.9	x
O=C1CCC(=O)N1c1ccccc1OS(=O)(=O)c1ccccc1	1.9	1.6	4.2	0.5	-2.3	x
CC(C)[C@H](NC(=O)N1c2ccccc2NC(=O)[C@@H]1C(C)C)C(=O)N1CCC(C(=O)O)CC1	13.2	4.0	1.8	-1.2	5.8	x
O=C(COC(=O)c1ccc(O)cc1O)NC12CC3CC(CC(C3)C1)C2	74.6*	-1.6	12.4	11.5	3.2	59.9*
O=C(O)COc1ccccc1/C=C1\SC(=S)N(/N=C/c2ccccc2O)C1=O	41.9*	14.4	3.6	1.6	-21.7	31.9*
CCOc1ccccc1C(=O)OCC(=O)NCC1CCCCC1	44.3*	8.9	-1.3	12.8	6.3	48.1*
COc1cc([C@@H]2CC=C(C(=O)O)[C@H](c3ccc(Cl)cc3)N2S(=O)(=O)c2ccc(C)cc2)cc(OC)c1OC	-12.6	13.1	-2.4	-1.4	8.3	x
O=C(COC(=O)c1n[nH]c2ccccc12)Nc1ccccc1	76.2*	6.3	1.2	-0.3	-7.9	66.7*
O=C(N/N=C/c1ccc(-c2cccc([N+](=O)[O-])c2)o1)c1cccs1	6.8	2.6	3.2	9.8	3.5	x
CC(C)CC1NC(=O)N(CC(=O)Nc2ccc3c(c2)OCCO3)C1=O (stereo not drawn)	0.8	8.3	2.9	0.8	2.4	x
COc1cc(OC)c(C(=O)OCC(=O)NCC2CCCCC2)cc1OC	51.2*	-5.1	0.8	x	2.2	42.9*
O=C(CCc1ccccc1)Nc1ccc(S(=O)(=O)Nc2nccs2)cc1	8.3	1.0	8.5	17.3	9.7	x
COc1ccc(CC(=O)OCC(=O)Nc2cccc(C(C)=O)c2)cc1OC	10.9	9.6	2.5	x	-1.9	x
COc1ccc(Cl)cc1NS(=O)(=O)c1ccc(OC)c(OC)c1	7.1	4.4	2.5	-1.1	-6.8	x
CCOC(=O)C1CC2=C(CCCC2=O)NC1=O (stereo not drawn)	32.3*	6.8	2.9	x	x	21.6
O=C(COC(=O)/C=C/c1ccco1)Nc1ccc(F)cc1Cl	62.6*	2.5	6.0	0.8	-3.0	45.6*
O=C1C=C(Nc2ccc(Cl)cc2Cl)CC(c2ccco2)C1 (stereo not drawn)	44.9*	-2.0	5.2	19.4	13.8	37.1*
O=c1oc(-c2ccc([N+](=O)[O-])cc2)nc2ccc(O)cc12	85.0*	11.0	6.9	5.3	11.5	67.0*
O=C(NS(=O)(=O)Nc1ccc(Br)cn1)c1c[nH]c2ccccc12	1.3	2.9	6.8	3.6	-1.0	x
N#CC1=C(SCC(=O)Nc2cccc3cccnc23)NC(=O)C(C#N)C12CCCCC2 (stereo not drawn)	37.6*	8.7	10.9	8.7	-9.9	27.0
CCOC(=O)c1nn(-c2ccccc2)c(=O)c2c(NC(C)=O)scc12	0.9	5.4	7.2	2.9	-6.9	x
Cc1ccsc1C(=O)OCC(=O)Nc1c(Cl)cccc1C(F)(F)F	31.1*	1.1	4.0	14.7	-0.4	30.0*
Cc1ccc(C(=O)Nc2cccc(S(=O)(=O)N3CCCC3)c2)o1	-0.8	-6.1	-7.5	-1.4	1.1	x
SMILES	PAFAH2 inh	PAFAH1B3 FP inh	PAFAH1B2 inh	pPAFAH FP inh	Apaf-1 inh	PAFAH2 confirm
Cc1nc(C)c(C(=O)OCC(=O)NCCc2ccc(F)cc2)s1	30.9*	-0.7	4.7	x	7.7	23.0
O=c1c2ccccc2nc(COc2ccccc2)n1/N=C/c1ccc(O)c(O)c1	30.2*	11.3	4.1	22.3	2.4	23.6
Cc1ccc(C(=O)NCc2ccncc2)cc1S(=O)(=O)N1CCCCC1	1.7	-4.4	3.8	-0.7	-11.6	x
COc1ccc(-n2c(N)c(C(=O)Nc3c(C)n(C)n(-c4ccccc4)c3=O)c3nc4ccccc4nc32)cc1	8.2	6.8	2.3	8.6	27.8	x
CCN1CCN(Cc2ccc(NC(=O)c3cc(NC(=O)c4ccc5n[nH]nc5c4)cc(OC)c3)cc2C(F)(F)F)CC1	-8.9	-8.3	6.7	-7.4	6.7	x
CCN(CC)S(=O)(=O)c1ccc2c(c1)nc(CCC(=O)OCC(=O)Nc1cc(OC)cc(OC)c1)n2C	52.4*	2.4	3.1	9.7	-2.3	36.4*
O=C(COC(=O)C12CC3CC(CC(C3)C1)C2)Nc1ccccc1F	39.6*	12.3	10.6	11.1	1.1	28.8
Cc1ccc(C(=O)OCC(=O)Nc2ccc3c(c2)OCCO3)cc1C	58.2*	-2.3	0.3	x	0.9	51.6*
Cc1ccc(C(=O)Nc2nnc(CC(=O)N/N=C/c3ccncc3)s2)cc1	-7.7	2.6	5.1	-1.8	7.0	x
Cc1cccc(C(=O)Nc2cccc(NC(=O)c3ccccc3)c2)c1	-1.1	10.2	-4.0	7.0	2.7	x
COc1ccc(NS(=O)(=O)c2cc([N+](=O)[O-])ccc2NN=Cc2ccccc2OCC(=O)O)cc1	48.9*	14.0	7.6	21.4	12.3	22.4
Cc1ccc(C(=O)n2nc(-n3cccc3)c3c(C)cc(C)nc32)cc1	48.9*	9.7	2.0	x	x	51.4*
Cc1ccc(S(=O)(=O)N(C)C)cc1NC(=O)C1CCN(C(=O)Nc2ccccc2)CC1	3.0	-0.9	1.0	x	16.7	x
N/C(Cc1cccc2ccccc12)=N\OC(=O)c1ccc2c(c1)OCO2	81.0*	1.2	-0.6	4.1	5.6	78.2*
Cc1cc(O)c(/C=N/Nc2ccc(Cl)cc2)c(=O)o1	12.3	-2.0	2.2	3.3	10.7	x
CCN1CCN(c2ncnc3sc4c(c23)CCC(C)C4)CC1 (stereo not drawn)	4.2	1.2	2.6	-2.2	7.1	x
CCCNC(=O)COC(=O)c1ccc(OCC(=O)Nc2ccccc2OC)c(OC)c1	51.4*	-6.0	0.0	-2.0	-0.7	44.8*
COC(=O)c1ccc(NS(=O)(=O)NC(=O)c2cn(C)c3ccccc23)cc1	3.0	2.0	1.1	6.3	-11.5	x
CC1CCCN(S(=O)(=O)CCNC(=O)c2ccccc2)C1 (stereo not drawn)	5.4	0.4	2.0	-0.1	4.8	x
O=C(COC(=O)C1CC1)Nc1c(Cl)cccc1C(F)(F)F	37.6*	-3.6	-1.8	3.5	3.9	26.2
O=S(=O)(Nc1c(O)ccc2ccccc12)c1cccc2ccccc12	31.5*	20.4	5.8	12.1	9.3	16.2
